Results from ChEMBL document CHEMBL4477155, “Simplified Bryostatin Analogues Protect Cells from Chikungunya Virus-Induced Cell Death” (J Nat Prod, 2016).

Assays:
[1] = system: Chikungunya virus; assay: Antiviral activity against Chikungunya virus Indian Ocean 899 infected in African green monkey BGM cells assessed as inhibition of virus-induced cytopathic effect after 5 days by MTS/PMS based […] analysis; assay type: functional, organism-based; settings: Indian Ocean 899, BGM, 120 h
[2] = Cytotoxicity against African green monkey BGM cells assessed as reduction in cell viability after 5 days by MTS/PMS based microscopic analysis; settings: chlorocebus aethiops
In short: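 Uninfected BGM cells (2.5 × 10^4 cells/well, adhered overnight) exposed to compound dilution series in MEM with 2% FBS at 37 °C, 5% CO2; metabolic activity read by MTS/PMS, with microscopic check of monolayer morphology. CC50 = concentration reducing overall metabolic activity by 50%, by logarithmic interpolation.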

Q: With `CCC/C=C/C=C/C(=O)O[C@H]1/C(=C/C(=O)OC)C[C@H]2C[C@H]([C@@H](C)O)OC(=O)C[C@H](O)C[C@@H]3C[C@H](OC(C)=O)C(C)(C)[C@](O)(C[C@@H]4C/C(=C/C(=O)OC)C[C@H](/C=C/C(C)(C)[C@]1(O)O2)O4)O3` [BRYOSTATIN 1] as the compound, how does the EC50 [1] read?
A: > 96 µM

Q: Which EC50 [1] does the source give for `C=C1C[C@H]2C[C@@H]3O[C@@H](CCC3(C)C)C[C@@H](O)CC(=O)O[C@@H](CO)C[C@@H]3C/C(=C\C(=O)OC)[C@H](OC(=O)CCCCCCC)[C@@](O)(O3)C(C)(C)/C=C/[C@@H](C1)O2` here?
A: 0.35 µM

Q: With `CCC/C=C/C=C/C(=O)O[C@H]1/C(=C/C(=O)OC)C[C@H]2C[C@H]([C@@H](C)O)OC(=O)C[C@H](O)C[C@@H]3C[C@H](O)C(C)(C)[C@](O)(C[C@@H]4C/C(=C/C(=O)OC)C[C@H](/C=C/C(C)(C)[C@]1(O)O2)O4)O3` as the compound, how does the EC50 [1] read?
A: > 96 µM

Q: What about the CC50 at 120 h [2] of the same compound?
A: > 96 µM
